Activity calls are given as the source filed them. The calls are words filed in the database; no cut-off is given here.
Experiments:
Aspergillus fumigatus [1] = assay: Induction of change in phosphoglycerate kinase PgkA, putative protein level in iTRAQ-116 labelled secreted fraction of drug-susceptible Aspergillus fumigatus KU80 delta-akuB at 0.12 ug/ml after 48 hrs in YPD medium by MS (MS/MS) analysis relative to control; format: functional
In short: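 Conidia (1 × 10⁵/ml) grown in YPD, 37°C, 225 rpm, ± 0.12 μg/ml caspofungin; filtrate taken as secreted fraction, French-press lysate 5,000 × g pellet as cell wall/plasma membrane. Trypsin digests 8-plex iTRAQ-labelled (drug-free channels as references), pooled, 2D-chromatography, MS/MS. Median-normalized; protein ratio = median of unique-peptide ratios, log2 normalized.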

Aspergillus fumigatus [2] = assay: Induction of change in carbonic anhydrase family gene expression in drug-susceptible Aspergillus fumigatus KU80 delta-akuB at 0.12 ug/ml after 24 hrs in YPD medium by microarray analysis relative to control; format: functional
In short: (§1)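 Mycelia grown in YPD ± 0.12 μg/ml caspofungin (1 × 10⁵ conidia/ml, 37°C, shaking) and harvested at 24 or 48 h. Total RNA extracted, DNase-treated and quality-checked; 2 μg labelled per TIGR SOP M007 and hybridized to whole-genome arrays. Three independent experiments with dye flip (6 replicates); drug vs untreated fold change.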

Aspergillus fumigatus [3] = assay: Induction of change in Ribosomal protein S21e gene expression in drug-susceptible Aspergillus fumigatus KU80 delta-akuB at 0.12 ug/ml after 24 hrs in YPD medium by microarray analysis relative to control; format: functional; in short: as §1
Aspergillus fumigatus [4] = assay: Induction of change in 60S acidic ribosomal protein P2 gene expression in drug-susceptible Aspergillus fumigatus KU80 delta-akuB at 0.12 ug/ml after 24 hrs in YPD medium by microarray analysis relative to control; format: functional; in short: as §1
Aspergillus fumigatus [5] = assay: Induction of change in Mn superoxide dismutase MnSOD protein level in iTRAQ114 labelled cell wall fraction of drug-susceptible Aspergillus fumigatus KU80 delta-akuB at 0.12 ug/ml after 24 hrs in YPD medium by MS (MS/MS) analysis relative to control; format: functional
In short: (§2)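 Conidia at 1 × 10⁵/ml grown shaking at 37°C in YPD with or without 0.12 μg/ml caspofungin; mycelia filtered at 24 or 48 h. Secreted fraction taken from the filtrate; cell wall/plasma membrane pellet recovered after French-press lysis and a 5,000 × g spin. Proteins trypsin-digested and iTRAQ-labelled, drug vs no-drug channels at each time, then 2D LC-MS/MS. Protein ratio is the median of ratios from uniquely assigned peptides after median normalization.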

Aspergillus fumigatus [6] = assay: Induction of change in C2H2 transcription factor (Rpn4), putative gene expression in drug-susceptible Aspergillus fumigatus KU80 delta-akuB at 0.12 ug/ml after 48 hrs in YPD medium by microarray analysis relative to control; format: functional; in short: as §1
Aspergillus fumigatus [7] = assay: Induction of change in 60s ribosomal protein L24, putative gene expression in drug-susceptible Aspergillus fumigatus KU80 delta-akuB at 0.12 ug/ml after 24 hrs in YPD medium by microarray analysis relative to control; format: functional; in short: as §1
Aspergillus fumigatus [8] = assay: Induction of change in Ribosomal protein S5 protein level in iTRAQ114 labelled cell wall fraction of drug-resistant Aspergillus fumigatus EMFR-S678P at 0.12 ug/ml after 24 hrs in YPD medium by MS (MS/MS) analysis relative to control; format: functional, organism-based
In short: (§3)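 Conidia at 1 × 10⁵/ml were grown at 37°C, shaking at 225 rpm, in YPD with or without 0.12 μg/ml caspofungin for 24 or 48 h. The culture filtrate was kept as the secreted fraction. Mycelia were lysed by French press in HEPES/glycerol/EDTA/PMSF/DTT buffer, and the 5,000 × g pellet was washed to give CW/PM. Proteins were reduced, alkylated and trypsin-digested at 37°C overnight, then iTRAQ-labelled and run by 2D LC-MS/MS. Ratios are the median of unique-peptide ratios, median-normalized, versus the no-drug control.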

Aspergillus fumigatus [9] = assay: Antifungal activity against drug-susceptible Aspergillus fumigatus KU80 delta-akuB assessed as change in hyphal morphology by YPD medium; format: functional; conditions: read-out: MEC
In short: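 Broth microdilution per CLSI M38-A2, in triplicate, in YPD broth (2% yeast extract, 4% peptone, 4% dextrose); minimum effective concentration read as the lowest drug concentration giving a significant change in hyphal morphology visible by eye. Caspofungin dissolved in sterile water.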

Aspergillus fumigatus [10] = assay: Induction of change in ATP citrate lyase, subunit 1, putative protein level in iTRAQ114 labelled secreted fraction of drug-resistant Aspergillus fumigatus EMFR-S678P at 0.12 ug/ml after 24 hrs in YPD medium by MS (MS/MS) analysis relative to control; format: functional; in short: as §3
Aspergillus fumigatus [11] = assay: Induction of change in ThiJ/PfpI family protein level in iTRAQ-118 labelled cell wall fraction of drug-resistant Aspergillus fumigatus EMFR-S678P at 0.12 ug/ml after 24 hrs in YPD medium by MS (MS/MS) analysis relative to control; format: functional; in short: as §3
Aspergillus fumigatus [12] = assay: Induction of change in allergen Asp F4 protein level in iTRAQ-118 labelled cell wall fraction of drug-resistant Aspergillus fumigatus EMFR-S678P at 0.12 ug/ml after 24 hrs in YPD medium by MS (MS/MS) analysis relative to control; format: functional; in short: as §3
Aspergillus fumigatus [13] = assay: Induction of change in transcriptional repressor TupA/RocA, putative protein level in iTRAQ-118 labelled cell wall fraction of drug-resistant Aspergillus fumigatus EMFR-S678P at 0.12 ug/ml after 24 hrs in YPD medium by MS (MS/MS) analysis relative to control; format: functional; in short: as §3
Aspergillus fumigatus [14] = assay: Induction of change in 60S ribosomal protein L10 protein level in iTRAQ-118 labelled cell wall fraction of drug-resistant Aspergillus fumigatus EMFR-S678P at 0.12 ug/ml after 24 hrs in YPD medium by MS (MS/MS) analysis relative to control; format: functional, organism-based; in short: as §3
Aspergillus fumigatus [15] = assay: Induction of change in glucosamine-fructose-6-phosphate aminotransferase protein level in iTRAQ-118 labelled cell wall fraction of drug-resistant Aspergillus fumigatus EMFR-S678P at 0.12 ug/ml after 48 hrs in YPD medium by MS (MS/MS) analysis relative to control; format: functional; in short: as §3
Aspergillus fumigatus [16] = assay: Induction of change in nascent polypeptide-associated complex (NAC) subunit, putative protein level in iTRAQ-116 labelled secreted fraction of drug-resistant Aspergillus fumigatus EMFR-S678P at 0.12 ug/ml after 48 hrs in YPD medium by MS (MS/MS) analysis relative to control; format: functional, organism-based; in short: as §3
Aspergillus fumigatus [17] = assay: Induction of change in 40S ribosomal protein S3Ae protein level in iTRAQ114 labelled cell wall fraction of drug-susceptible Aspergillus fumigatus KU80 delta-akuB at 0.12 ug/ml after 24 hrs in YPD medium by MS (MS/MS) analysis relative to control; format: functional; in short: as §2
Aspergillus fumigatus [18] = assay: Induction of change in BYS1 domain protein, putative protein level in iTRAQ-121 labelled cell wall fraction of drug-susceptible Aspergillus fumigatus KU80 delta-akuB at 0.12 ug/ml after 48 hrs in YPD medium by MS (MS/MS) analysis relative to control

SMILES: CC[C@H](C)C[C@H](C)CCCCCCCCC(=O)N[C@H]1C[C@@H](O)[C@@H](NCCN)NC(=O)[C@@H]2[C@@H](O)CCN2C(=O)[C@H]([C@H](O)CCN)NC(=O)[C@H]([C@H](O)[C@@H](O)c2ccc(O)cc2)NC(=O)[C@@H]2C[C@@H](O)CN2C(=O)[C@H]([C@@H](C)O)NC1=O [CASPOFUNGIN]
- fold change (FC) (Aspergillus fumigatus [1]): -2.8
- fold change (FC) (Aspergillus fumigatus [2]): -6.5
- fold change (FC) (Aspergillus fumigatus [3]): 3.6
- fold change (FC) (Aspergillus fumigatus [4]): 4.3
- fold change (FC) (Aspergillus fumigatus [5]): -1.2
- fold change (FC) (Aspergillus fumigatus [6]): -2.4
- fold change (FC) (Aspergillus fumigatus [7]): 3.5
- Activity (Aspergillus fumigatus [8]): inactive
- minimal effective concentration (Aspergillus fumigatus [9]): 0.19 µg/mL
- fold change (FC) (Aspergillus fumigatus [10]): -1.07
- fold change (FC) (Aspergillus fumigatus [11]): 1.23
- fold change (FC) (Aspergillus fumigatus [12]): 1.07
- fold change (FC) (Aspergillus fumigatus [13]): 1.32
- Activity (Aspergillus fumigatus [14]): inactive
- fold change (FC) (Aspergillus fumigatus [15]): -1.07
- Activity (Aspergillus fumigatus [16]): inactive
- fold change (FC) (Aspergillus fumigatus [17]): 2.3
- fold change (FC) (Aspergillus fumigatus [18]): -2.5

Reference: ChEMBL document CHEMBL1687827, “Profiling the Aspergillus fumigatus proteome in response to caspofungin” (2011)
